Results: ChEMBL document CHEMBL1145175, “Investigations on the effects of basic side chains on the hormonal profile of (4R,5S)/(4S,5R)-4,5-bis(4-hydroxyphenyl)-2-imidazolines” (J Med Chem, 2005)
pEC50, pIC50: −log10 of the molar value.

Key:
[1] = target: T1, Estrogen receptor beta (Homo sapiens, UniProt Q92731); assay: Effective concentration against estrogen receptor beta of […]
Outline: (§1)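 U-2 OS cells grown in charcoal-treated FCS medium were transiently co-transfected with pSG5-ERβ FL (0.05 µg) and (ERE)2luc+ reporter (5 µg) using Fugene6, then pooled and reseeded. Compounds were added at 10^-5 to 10^-10 M in 0.1% DMSO for 21 h. Luciferase RLU was normalised to crystal-violet cell mass, in triplicate, and expressed as % of the E2 plateau.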

[2] = target: T2, Estrogen receptor (Homo sapiens, UniProt P03372); assay: Effective concentration against estrogen receptor alpha of MCF-7-2a cells
T2 sequence (P03372 whole entry): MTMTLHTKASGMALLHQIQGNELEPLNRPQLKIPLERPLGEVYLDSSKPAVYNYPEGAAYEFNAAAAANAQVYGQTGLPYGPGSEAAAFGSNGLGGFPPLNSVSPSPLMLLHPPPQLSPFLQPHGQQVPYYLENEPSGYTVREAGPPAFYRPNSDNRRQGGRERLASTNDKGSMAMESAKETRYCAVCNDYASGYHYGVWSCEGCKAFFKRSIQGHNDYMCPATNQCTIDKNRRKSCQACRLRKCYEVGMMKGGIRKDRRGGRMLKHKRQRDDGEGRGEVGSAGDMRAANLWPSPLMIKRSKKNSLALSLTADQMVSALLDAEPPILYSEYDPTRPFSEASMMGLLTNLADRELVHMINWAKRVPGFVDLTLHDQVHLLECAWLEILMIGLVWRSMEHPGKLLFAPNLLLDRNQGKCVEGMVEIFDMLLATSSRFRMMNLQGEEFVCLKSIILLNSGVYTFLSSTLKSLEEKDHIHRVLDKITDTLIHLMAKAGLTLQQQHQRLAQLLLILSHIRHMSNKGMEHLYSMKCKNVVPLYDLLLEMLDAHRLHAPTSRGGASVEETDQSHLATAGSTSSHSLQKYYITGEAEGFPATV

[3] = target: T1, Estrogen receptor beta; assay: Percent inhibition of 0.30 nM estradiol activity on estrogen receptor beta in MCF-7-2a cells at 10 uM; type: cell-based; conditions: in the assay text read “U-2 OS cells” for “MCF-7-2a cells”
Outline: (§2)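 Antagonist mode used U-2 OS cells transiently co-transfected with pSG5-ERβ FL and (ERE)2luc+ in charcoal-stripped medium. Compounds at 10^-5 to 10^-13 M were co-incubated with E2 at 3.0 × 10^-10 M for 21 h. Luciferase luminescence was normalised to crystal-violet cell mass, in triplicate, and reported as % inhibition of the E2 signal.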

[4] = target: T1, Estrogen receptor beta; assay: Percent activation of estrogen receptor beta in luciferase assay at 10 uM; outline: as §1
[5] = target: T1, Estrogen receptor beta; assay: Inhibition of estrogen receptor beta in […] at 10 uM; type: cell-based; outline: as §2
[6] = target: T1, Estrogen receptor beta; assay: Percent inhibition of 0.30 nM estradiol activity on estrogen receptor beta in U-2 OS cells at 10 uM
[7] = target: T2, Estrogen receptor; assay: Inhibition of estrogen receptor alpha in MCF-7-2a cells at 10 uM; type: cell-based
[8] = target: T1, Estrogen receptor beta; assay: Inhibition of estrogen receptor beta at 10 uM

T1 sequence (Q92731 whole entry): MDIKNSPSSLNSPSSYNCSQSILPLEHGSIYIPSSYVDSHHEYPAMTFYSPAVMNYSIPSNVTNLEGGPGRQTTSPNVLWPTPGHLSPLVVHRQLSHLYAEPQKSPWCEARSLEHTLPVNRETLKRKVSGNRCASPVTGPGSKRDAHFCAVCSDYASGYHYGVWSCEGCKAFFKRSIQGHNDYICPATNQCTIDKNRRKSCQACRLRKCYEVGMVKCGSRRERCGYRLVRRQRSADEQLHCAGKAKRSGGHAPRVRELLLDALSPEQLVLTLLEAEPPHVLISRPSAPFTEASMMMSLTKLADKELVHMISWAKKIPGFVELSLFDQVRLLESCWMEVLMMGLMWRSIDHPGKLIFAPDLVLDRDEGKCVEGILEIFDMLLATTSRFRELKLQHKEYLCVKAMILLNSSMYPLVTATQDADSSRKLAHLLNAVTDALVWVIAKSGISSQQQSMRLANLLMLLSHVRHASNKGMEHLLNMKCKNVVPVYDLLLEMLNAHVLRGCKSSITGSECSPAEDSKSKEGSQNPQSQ

Compound	pEC50 [1]	pEC50 [2]	inhibition [3] [%]	Activation [4] [%]	pIC50 [5]	inhibition [6] [%]	pIC50 [7]	pIC50 [8]
CN(C)CCOc1ccc([C@H]2NC=N[C@H]2c2ccc(O)cc2Cl)c(Cl)c1	5.45	5.82						
Oc1ccc([C@@H]2N=CN[C@@H]2c2ccc(OCCN3CCCCC3)cc2Cl)c(Cl)c1	6.22	5.77	0	60				
CCC1=N[C@H](c2ccc(OCCN3CCCCC3)cc2Cl)[C@H](c2ccc(O)cc2Cl)N1	5.55			92	5.22	75		
Oc1ccc([C@@H]2N=CN[C@@H]2c2ccc(OCCN3CCCC3)cc2Cl)c(Cl)c1	6.33	5.74	30	105				
CN(C)CCOc1ccc([C@H]2N=CN[C@H]2c2ccc(O)cc2)cc1		5.46	0	36				
Oc1ccc([C@@H]2N=CN[C@@H]2c2ccc(OCCN3CCCCC3)cc2)cc1			12	26				
CN(C)CCOc1ccc([C@H]2N=CN[C@H]2c2ccc(O)cc2Cl)c(Cl)c1			4	75				
CCC1=N[C@H](c2ccc(OCCN3CCCCC3)cc2)[C@H](c2ccc(O)cc2)N1	6.30			95		57	7.42	5.05
Oc1cc(Cl)c([C@@H]2N=CN[C@@H]2c2ccc(OCCN3CCCCC3)cc2Cl)c(Cl)c1	6.40	7.07	0	103				
